Series [1] deals with T1, Cannabinoid receptor 2 (Homo sapiens, UniProt P34972). As to the kind of experiment: Inhibition of [3H]CP-55940 binding to human CB2 receptor at 10 uM.
Target sequence in this assay (P34972 whole entry, looked up): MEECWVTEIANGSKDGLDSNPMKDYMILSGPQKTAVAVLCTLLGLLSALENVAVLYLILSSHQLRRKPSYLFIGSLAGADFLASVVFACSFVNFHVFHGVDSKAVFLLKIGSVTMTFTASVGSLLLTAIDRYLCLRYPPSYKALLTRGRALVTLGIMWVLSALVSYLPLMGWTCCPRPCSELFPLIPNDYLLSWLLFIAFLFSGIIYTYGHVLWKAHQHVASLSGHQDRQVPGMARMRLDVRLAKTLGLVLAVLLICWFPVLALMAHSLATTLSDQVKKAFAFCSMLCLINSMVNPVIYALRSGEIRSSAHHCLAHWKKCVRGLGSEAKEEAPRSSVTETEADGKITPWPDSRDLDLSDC
Series [2] addresses T2, Cannabinoid receptor 2 (Rattus norvegicus, UniProt Q9QZN9).
T2 sequence (Q9QZN9 whole entry): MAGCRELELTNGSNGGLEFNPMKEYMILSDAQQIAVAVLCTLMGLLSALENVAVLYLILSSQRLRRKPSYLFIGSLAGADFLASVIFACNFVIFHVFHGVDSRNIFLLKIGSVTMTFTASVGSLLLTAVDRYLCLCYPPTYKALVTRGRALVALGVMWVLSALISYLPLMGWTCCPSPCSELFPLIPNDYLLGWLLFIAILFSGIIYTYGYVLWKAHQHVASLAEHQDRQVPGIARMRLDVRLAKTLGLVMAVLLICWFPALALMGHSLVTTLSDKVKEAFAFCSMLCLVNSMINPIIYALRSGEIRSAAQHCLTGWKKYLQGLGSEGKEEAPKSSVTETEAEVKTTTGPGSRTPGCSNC
Put plainly: Agonist activity at rat brain CB2 receptor by GTPgammaS binding assay. Type of series: functional.

Series [3] has as its target T1, Cannabinoid receptor 2. Put plainly: Displacement of [3H]CP-55940 from human CB2 receptor. The essentials:
(§1)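 Membranes with cloned human CB1 or CB2 receptors; test ligand displaces [3H]CP-55940; Ki values are geometric means of at least three separate determinations.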
Target sequence in this assay (P34972 whole entry): as the sequence (P34972 whole entry, looked up) above

For a further series, the species on record is Homo sapiens. As to the kind of experiment: Selectivity, ratio of Ki for human CB1 to Ki for human CB2. The essentials:
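Ki at each receptor came from displacement of [³H]CP-55940 binding in membranes containing cloned human CB₁ or CB₂ receptor. Ki values are geometric means of at least three separate determinations. Selectivity is Ki CB₁ divided by Ki CB₂.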

The next series has as its target Cannabinoid receptor 1 (Homo sapiens, UniProt P21554). As to the kind of experiment: Displacement of [3H]CP-55940 from human CB1 receptor. The essentials: as §1
The subject of series [4] is Liver microsomes. As to the kind of experiment: Metabolic stability in rat liver microsomes. Type of series: ADME, Microsome. The essentials:
(§2)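 Parent compound incubated with rat (RLM) or human (HLM) liver microsomes for 30 min; result given as % parent remaining.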

Series [5] relates to Liver microsomes. As to the kind of experiment: Metabolic stability in human liver microsomes. Format: ADME, Microsome. Summed up:
as §2

Series [6] can be described thus: Cmax in Sprague-Dawley rat at 100 mg/kg, po. Set-up: dose 100 mg/kg, route oral. Conditions: in vivo. Format: ADME, organism-based. The essentials:
(§3)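 Male Sprague-Dawley rats dosed 100 mg/kg po. Cmax and oral F are mean ± SD of three animals; F is referenced to a 1.0 mg/kg iv dose; Tmax is given as median and range.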

The test system of another series is Rattus norvegicus. Put plainly: Antiallodynic effect against rat hind paw insition model assessed as paw withdrawal at 30 mg/kg, ip. Type of series: functional, organism-based. Set-up: dose 30 mg/kg. Summed up:
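Rat hindpaw incision surgery model with vehicle and morphine treatment groups. Mechanical paw withdrawal threshold of the left hindpaw was followed over time. Data are mean ± SEM; one-way ANOVA with post-hoc protected t-test versus the vehicle-treated surgery group.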

Series [7] is described as follows: Volume of distribution at steady state in Sprague-Dawley rat at 1 mg/kg, iv. Format: ADME, organism-based. Set-up: dose 1 mg/kg, route intravenous. Conditions: in vivo, read-out: Vdss.
Series [8] is described as follows: Clearance in Sprague-Dawley rat at 1 mg/kg, iv. Type of series: ADME, organism-based. Details: dose 1 mg/kg, route intravenous. Conditions: in vivo.
A short description of series [9]: Half life in Sprague-Dawley rat at 1 mg/kg, iv. The note with it: in vivo. Set-up: dose 1 mg/kg, route intravenous. Format: ADME, organism-based.
Series [10] is described as follows: Tmax in Sprague-Dawley rat at 100 mg/kg, po. Type of series: ADME, organism-based. Details: dose 100 mg/kg, route oral. Conditions: in vivo. Summed up: as §3
The nature of series [11]: Oral bioavailability in Sprague-Dawley rat at 100 mg/kg. Format: ADME, organism-based. Conditions: in vivo. Summed up: as §3
The nature of series [12]: AUC (0 to infinity) in Sprague-Dawley rat at 1 mg/kg, iv. Format: ADME, organism-based. The note with it: plasma. Set-up: time infinity, dose 1 mg/kg, route intravenous.
Series [13] in a line: AUC (0 to infinity) in Sprague-Dawley rat at 100 mg/kg, po. Conditions: plasma. Details: time infinity, dose 100 mg/kg, route oral. Format: ADME, organism-based.

Calls of active or inactive are those of the source.

Chain of Cannabinoid receptor 1 (P21554 whole entry): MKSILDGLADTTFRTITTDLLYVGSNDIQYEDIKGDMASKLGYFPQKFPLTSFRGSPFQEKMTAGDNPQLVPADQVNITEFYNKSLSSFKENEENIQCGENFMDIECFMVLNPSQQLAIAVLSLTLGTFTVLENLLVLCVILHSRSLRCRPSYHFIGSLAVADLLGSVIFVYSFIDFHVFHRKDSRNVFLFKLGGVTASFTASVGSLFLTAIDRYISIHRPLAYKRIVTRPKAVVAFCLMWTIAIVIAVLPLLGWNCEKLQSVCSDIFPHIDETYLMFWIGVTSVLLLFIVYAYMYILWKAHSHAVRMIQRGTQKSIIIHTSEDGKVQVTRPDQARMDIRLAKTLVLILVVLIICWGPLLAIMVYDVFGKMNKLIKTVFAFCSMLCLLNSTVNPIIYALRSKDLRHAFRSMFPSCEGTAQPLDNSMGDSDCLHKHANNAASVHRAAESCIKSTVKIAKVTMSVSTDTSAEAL

For the compound `CCC(C)(C)C(=O)Nc1cc(C)c(C)c(S(=O)(=O)N2CCC[C@@H]2CO)c1`, the inhibition on Cannabinoid receptor 2 [1] stood at 8.3%. Moreover, a half-maximal effect at Cannabinoid receptor 2 [2] (EC50) was put at 0.098 µM. This compound also displayed an inhibition constant (Ki) on Cannabinoid receptor 2 [3] of 0.043 µM.

For `CCC(C)(C)C(=O)Nc1cc(C)c(C)c(S(=O)(=O)N2CCCCC2)c1`, the Ratio Ki in the series listed under Homo sapiens stood at 240. Also, the results for the inhibitory constant (Ki) on Cannabinoid receptor 1 and at Cannabinoid receptor 2 [3] were 0.65 µM and 0.0027 µM, respectively. The Stability with Liver microsomes [4] and in the series on Liver microsomes [5] was 0% in each case. In addition, the EC50 at Cannabinoid receptor 2 [2] turned out to be 0.013 µM.

As to `CCC(C)(C)C(=O)Nc1cc2c(c(S(=O)(=O)N3CCOCC3)c1)CCC2`, the Ratio Ki in the series filed under Homo sapiens was found to be 140. Further, the inhibition constant (Ki) at Cannabinoid receptor 1 turned out to be 1.7 µM; at Cannabinoid receptor 2 [3], 0.012 µM. For the same compound, the Stability in the series with Liver microsomes [4] turned out to be 9%; in the series with Liver microsomes [5], 10%. Also, on Cannabinoid receptor 2 [2], the EC50 turned out to be 1.7 µM.

The compound `CCC(C)(C)C(=O)Nc1cc(C)c(C)c(S(=O)(=O)N2CC[C@H](O)C2)c1` displayed an inhibition on Cannabinoid receptor 2 [1] of 6.3%. It took 0.073 µM to reach a half-maximal effect on Cannabinoid receptor 2 [2] (EC50). Moreover, the inhibition constant (Ki) at Cannabinoid receptor 2 [3] was found to be 0.09 µM.

Consider `CCC(C)(C)C(=O)Nc1cc(C)c(C)c(S(=O)(=O)NC2CCCC2)c1`, for which the Ratio Ki in the series filed under Homo sapiens amounted to 36. The inhibition constant (Ki) at Cannabinoid receptor 1 turned out to be 3.4 µM; at Cannabinoid receptor 2 [3], 0.094 µM. It took 0.098 µM to reach a half-maximal effect on Cannabinoid receptor 2 [2] (EC50).

In the case of `CCC(C)(C)C(=O)Nc1cc(C)c(C)c(S(=O)(=O)N2CCSC2)c1`, the Ratio Ki in the series filed under Homo sapiens came out at 300. The figures for the Ki at Cannabinoid receptor 1 and on Cannabinoid receptor 2 [3] were 2.1 µM and 0.0069 µM, respectively. The Stability with Liver microsomes [4] and with Liver microsomes [5] was 0% in each case. The compound further came in with an EC50 at Cannabinoid receptor 2 [2] of 0.012 µM.

Take `Cc1cc(NC(=O)C(C)(C)O)cc(S(=O)(=O)N2CCOCC2)c1C`: the Ki at Cannabinoid receptor 2 [3] amounted to 2.08 µM. This lies in the single-digit micromolar range.

With `CCC(C)(C)C(=O)Nc1cc(S(=O)(=O)N2CCOCC2)cc(C)c1C`, the inhibition at Cannabinoid receptor 2 [1] was determined as 15%.

Consider `Cc1cc(NC(=O)C(C)(C)C)cc(S(=O)(=O)N2CCOCC2)c1C`, for which the Ratio Ki in the series filed under Homo sapiens stood at 78. Also, the results for the Ki on Cannabinoid receptor 1 and on Cannabinoid receptor 2 [3] were 3.1 µM and 0.04 µM, respectively. Further, the Stability in the series with Liver microsomes [4] is on record as 37%; in the series with Liver microsomes [5], 52%. Also, a half-maximal response on Cannabinoid receptor 2 [2] (EC50) required 0.09 µM.

`COCCC(C)(C)C(=O)Nc1cc(C)c(C)c(S(=O)(=O)N2CCOCC2)c1` registered an inhibition constant (Ki) on Cannabinoid receptor 2 [3] of 0.11 µM.

Consider `CCC(C)(C)C(=O)Nc1ccc(C)c(S(=O)(=O)N2CCOCC2)c1`, for which the Ki on Cannabinoid receptor 2 [3] is 0.29 µM.

`CCC(C)(C)C(=O)Nc1cc(S(=O)(=O)N2CCOCC2)c(C)cc1C` gave a Ki at Cannabinoid receptor 2 [3] of 0.76 µM.

In the case of `CCC(C)(C)C(=O)Nc1cc(S(=O)(=O)N2CCOCC2)c(C)c(C)c1C`, the affinity on Cannabinoid receptor 2 [3], expressed as Ki, was 0.41 µM.

As for `CCC(C)(C)C(=O)Nc1cc(C)c(C)c(S(=O)(=O)N2CCS(=O)(=O)CC2)c1`, the Stability in the series with Liver microsomes [4] was found to be 10%; with Liver microsomes [5], 1%. On Cannabinoid receptor 2 [1], this compound displayed an inhibition of 18%. Besides, it took 0.02 µM to reach a half-maximal effect at Cannabinoid receptor 2 [2] (EC50). This compound also returned a Ki on Cannabinoid receptor 2 [3] of 0.0084 µM.

Turning to `Cc1ccc(NC(=O)C2C(C)(C)C2(C)C)cc1S(=O)(=O)N1CCOCC1`, the Ratio Ki in the series listed under Homo sapiens is 150. The Stability was 2% in the series with Liver microsomes [4] and 1% in the series with Liver microsomes [5]. The compound further returned an EC50 at Cannabinoid receptor 2 [2] of 0.011 µM.

`Cc1cc(NC(=O)C2C(C)(C)C2(C)C)cc(S(=O)(=O)N2CCOCC2)c1C`: in the series filed under Homo sapiens, the Ratio Ki worked out at 69. Moreover, the Ki on Cannabinoid receptor 1 amounted to 1.1 µM; on Cannabinoid receptor 2 [3], 0.016 µM. Further, the Stability was 31% in the series on Liver microsomes [4] and 17% with Liver microsomes [5]. Moreover, a half-maximal effect at Cannabinoid receptor 2 [2] (EC50) was put at 0.066 µM.

Turning to `CCCCC(C)(C)C(=O)Nc1cc(C)c(C)c(S(=O)(=O)N2CCOCC2)c1`, the Ratio Ki in the series filed under Homo sapiens stood at 130. Further, the figures for the Ki at Cannabinoid receptor 1 and on Cannabinoid receptor 2 [3] were 0.14 µM and 0.0011 µM, respectively. For the same compound, the Stability in the series with Liver microsomes [4] and with Liver microsomes [5] was 0% in each case. Besides, at Cannabinoid receptor 2 [2], the EC50 amounted to 0.082 µM.

Regarding `Cc1cc(NC(=O)C(C)(C)c2ccccc2)cc(S(=O)(=O)N2CCOCC2)c1C`, the inhibition constant (Ki) on Cannabinoid receptor 2 [3] was 0.12 µM.

Regarding `CCC(C)(C)C(=O)Nc1cc(C)c(C)c(S(=O)(=O)N2CCCCCC2)c1`, the Ratio Ki in the series listed under Homo sapiens came to 200. The figures for the Ki on Cannabinoid receptor 1 and at Cannabinoid receptor 2 [3] were 1.8 µM and 0.009 µM, respectively. Besides, the Stability with Liver microsomes [4] and in the series on Liver microsomes [5] was 0% each time. This compound also returned an EC50 on Cannabinoid receptor 2 [2] of 0.022 µM.

Turning to `CCC(C)(C)C(=O)Nc1cc(C)c(C)c(S(=O)(=O)N2CCOCC2)c1`, the Ratio Ki in the series listed under Homo sapiens turned out to be 150. The compound further gave a Cmax in [6] of 1220 ng/mL. The outcome in the series with Rattus norvegicus was Active. Also, the Ki amounted to 2.5 µM at Cannabinoid receptor 1 and 0.017 µM on Cannabinoid receptor 2 [3]. In addition, the Vd in series [7] was 2.5 L/kg. For the same compound, in [8], the clearance was 70 mL/min/kg. Moreover, the half-life in series [9] is 0.7 h. Further, the Tmax in series [10] was determined as 6 h. In addition, the Stability was found to be 28% in the series on Liver microsomes [4] and 17% in the series with Liver microsomes [5]. Also, the bioavailability in series [11] amounted to 22%. Further, the AUC(0-inf) in [12] is 237 ng·h/mL; in series [13], 4800 ng·h/mL. The EC50 at Cannabinoid receptor 2 [2] came to 0.038 µM.

Turning to `CCCC(C)(C)C(=O)Nc1cc(C)c(C)c(S(=O)(=O)N2CCOCC2)c1`, the Ratio Ki in the series filed under Homo sapiens was determined as 86. For the same compound, the results for the Ki on Cannabinoid receptor 1 and on Cannabinoid receptor 2 [3] were 0.83 µM and 0.0097 µM, respectively. Moreover, the Stability is 9% in the series with Liver microsomes [4] and 1% in the series with Liver microsomes [5]. A half-maximal effect at Cannabinoid receptor 2 [2] (EC50) was put at 0.021 µM.

As for `Cc1cc(NC(=O)C(C)(C(F)(F)F)C(F)(F)F)cc(S(=O)(=O)N2CCOCC2)c1C`, in the series listed under Homo sapiens, the Ratio Ki is 120. Moreover, the Ki worked out at 0.78 µM on Cannabinoid receptor 1 and 0.0066 µM at Cannabinoid receptor 2 [3]. In addition, the Stability in the series with Liver microsomes [4] worked out at 22%; in the series with Liver microsomes [5], 11%. At Cannabinoid receptor 2 [2], this compound registered an EC50 of 0.011 µM.

Regarding `CCC(C)(C)C(=O)Nc1cc2c(c(S(=O)(=O)N3CCOCC3)c1)CCCC2`, the Ratio Ki in the series listed under Homo sapiens stood at 100. Moreover, the Ki on Cannabinoid receptor 1 amounted to 1.4 µM; at Cannabinoid receptor 2 [3] it was 0.014 µM. Moreover, the Stability with Liver microsomes [4] stood at 2%; in the series with Liver microsomes [5], 1%. At Cannabinoid receptor 2 [2], this compound came in with an EC50 of 1.4 µM.

In the case of `CCC(C)(C)C(=O)Nc1cc(C)c(C)c(S(=O)(=O)NCC2CC2)c1`, the Ratio Ki in the series filed under Homo sapiens is 57. In addition, the results for the Ki on Cannabinoid receptor 1 and on Cannabinoid receptor 2 [3] were 3.8 µM and 0.066 µM, respectively. The compound also showed an EC50 at Cannabinoid receptor 2 [2] of 0.135 µM.

The values are drawn from ChEMBL document CHEMBL1153132, “Novel sulfamoyl benzamides as selective CB(2) agonists with improved in vitro metabolic stability” (Bioorg Med Chem Lett, 2010).
